The values that follow come from ChEMBL document CHEMBL1155837 (Bioorg Med Chem Lett, 2008).

Each structure is given as a SMILES string.

The nature of data set [1]: Cytotoxicity against HEL cells assessed as inhibition of cell proliferation. It is filed as cell-based. To be noted: human.
Data set [2] in a line: Cytotoxicity against HEL cells assessed as alteration of cell morphology. It is filed as cell-based. To be noted: human. In a few lines: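 In HEL cells, the MCC is the minimal compound concentration producing a microscopically visible change in cell morphology.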
Data set [3] relates to Human alphaherpesvirus 2. Kind of data set: Antiviral activity against acyclovir-sensitive HSV2 HG32 in african green monkey Vero cells assessed as inhibition of virus plaque formation. It is filed as functional, organism-based. The following applies: Human alphaherpesvirus 2, HG32, Vero. In a few lines: (§1)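 Vero cells were grown to density in DMEM with 10% fetal bovine serum, L-glutamine, penicillin and streptomycin, then preincubated 30 min with drug and kept in drug throughout. They were infected with 100 pfu per well, adsorbed 45 min and overlaid with 1.2% Avicel in DMEM. After 3 days, plaques were stained with crystal violet and counted.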

In data set [4] the test system is Human alphaherpesvirus 2. Kind of data set: Antiviral activity against acyclovir-resistant HSV2 ACR in african green monkey Vero cells assessed as inhibition of virus plaque formation. The class given is functional, organism-based. To be noted: Human alphaherpesvirus 2, ACR. In short, it runs like this: as §1
The test system of data set [5] is Human alphaherpesvirus 3. The data set can be described thus: Antiviral activity against TK+ VZV YS infected HEL cells assessed as reduction in virus plaque formation after 5 days. The following applies: Human alphaherpesvirus 3, YS, 120 h. It is filed as functional, organism-based.
Data set [6] relates to Human alphaherpesvirus 3. Kind of data set: Antiviral activity against TK+ VZV OKA infected HEL cells assessed as reduction in virus plaque formation after 5 days. The class given is functional, organism-based. The following applies: Human alphaherpesvirus 3, OKA, 120 h.
In data set [7] the test system is Human alphaherpesvirus 1. The data set can be described thus: Antiviral activity against HSV1 KOS in HEL cells assessed as inhibition of virus induced cytopathicity within 48 hrs. The following applies: Human alphaherpesvirus 1, KOS. The class given is functional, organism-based. In short, it runs like this:
(§2)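 Confluent HEL fibroblast cultures were inoculated with 100 CCID50 of virus per well. After 1 h adsorption, residual virus was removed and cells were incubated with serial dilutions of compound.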

Data set [8] deals with Human alphaherpesvirus 2. The data set can be described thus: Antiviral activity against HSV2 G in HEL cells assessed as inhibition of virus induced cytopathicity within 48 hrs. The class given is functional, organism-based. The following applies: Human alphaherpesvirus 2, strain G. In short, it runs like this: as §2
Background: Protection from cytopathic effect is a common read-out in antiviral testing.

For data set [9], the system named is Human alphaherpesvirus 3. Kind of data set: Antiviral activity against thymidine kinase deficient VZV YS/R infected HEL cells assessed as reduction in virus plaque formation after 5 days. It is filed as functional, organism-based. The following applies: Human alphaherpesvirus 3, YS/R, 120 h.
The test system of data set [10] is Human alphaherpesvirus 3. The data set can be described thus: Antiviral activity against thymidine kinase deficient VZV 07/1 infected HEL cells assessed as reduction in virus plaque formation after 5 days. The class given is functional, organism-based. To be noted: Human alphaherpesvirus 3, 07/1, HEL, 120 h.
Data set [11] has as its system Human alphaherpesvirus 2. The data set can be described thus: Antiviral activity against HSV2. The class given is functional, organism-based.
The test system of data set [12] is Human alphaherpesvirus 1. The data set can be described thus: Antiviral activity against acyclovir-resistant and thymidine kinase deficient HSV1 KOS in HEL cells assessed as inhibition of virus induced cytopathicity within 48 hrs. It is filed as functional, organism-based. The following applies: Human alphaherpesvirus 1, KOS. In a few lines: as §2

For the compound `Nc1nc2c(ncn2COCCO)c(=O)[nH]1` [ACYCLOVIR], the CC50 in data set [1] amounted to 1350 µM. Further, in [2], the MCC was over 250 µM. Further, the EC50 with Human alphaherpesvirus 2 [3] was 6 µM; in the data set with Human alphaherpesvirus 2 [4] it was over 100 µM.
On to `C[C@H](NP(=O)(OCCOCn1cnc2c(=O)[nH]c(N)nc21)Oc1ccccc1)C(=O)OCc1ccccc1` (some centres not stated), for which the EC50 in the data set with Human alphaherpesvirus 3 [5] was 1 µM; in the data set with Human alphaherpesvirus 3 [6] it was 0.72 µM; with Human alphaherpesvirus 1 [7], 0.9 µM; with Human alphaherpesvirus 2 [3], 20.3 µM; in the data set on Human alphaherpesvirus 2 [8], 1.4 µM; with Human alphaherpesvirus 3 [9], 0.59 µM. The results for the EC50 in the data set with Human alphaherpesvirus 2 [4] and in the data set on Human alphaherpesvirus 3 [10] were 15.5 µM and 1.8 µM, respectively. Also, the CC50 in [1] is over 100 µM. In addition, the MCC in data set [2] was over 50 µM.
As to `COC(=O)[C@H](C)NP(=O)(OCCOCn1cnc2c(=O)[nH]c(N)nc21)Oc1ccccc1` (some centres not stated), the EC50 is 20 µM in the data set on Human alphaherpesvirus 3 [5]; at least 100 µM in the data set with Human alphaherpesvirus 2 [11]; 19 µM in the data set on Human alphaherpesvirus 3 [6]; 80 µM in the data set with Human alphaherpesvirus 1 [12]; 43.1 µM in the data set with Human alphaherpesvirus 2 [3]; 15 µM with Human alphaherpesvirus 2 [8]. For the same compound, the EC50 with Human alphaherpesvirus 3 [9] worked out at 16 µM; in the data set with Human alphaherpesvirus 2 [4], 18.7 µM; with Human alphaherpesvirus 3 [10], 24 µM. In addition, the CC50 in data set [1] amounted to 162 µM. For the same compound, in [2], the MCC is over 100 µM.
As to `Nc1nc2c(ncn2COCCOP(=O)(N[C@@H](Cc2ccccc2)C(=O)OCc2ccccc2)Oc2ccccc2)c(=O)[nH]1` (some centres not stated), the EC50 in the data set with Human alphaherpesvirus 3 [5] was 6.6 µM; in the data set on Human alphaherpesvirus 3 [6], 5.2 µM; in the data set on Human alphaherpesvirus 1 [12], over 100 µM; with Human alphaherpesvirus 2 [3], 20.3 µM; in the data set with Human alphaherpesvirus 2 [8], 8 µM; in the data set on Human alphaherpesvirus 3 [9] it was 10 µM. For the same compound, the EC50 with Human alphaherpesvirus 2 [4] amounted to 33.2 µM; in the data set with Human alphaherpesvirus 3 [10], 8.4 µM. In addition, the CC50 in data set [1] was 86.9 µM. Also, the MCC in [2] was over 50 µM.
As for `COC(=O)[C@H](C)NP(=O)(OCCOCn1cnc2c(=O)[nH]c(N)nc21)Oc1cccc2ccccc12` (some centres not stated), the EC50 in the data set with Human alphaherpesvirus 3 [5] came out at 10.9 µM; in the data set with Human alphaherpesvirus 3 [6], 7.6 µM; in the data set on Human alphaherpesvirus 1 [12], 80 µM; in the data set with Human alphaherpesvirus 2 [3] it was 40.4 µM; in the data set with Human alphaherpesvirus 3 [9], 6.1 µM; with Human alphaherpesvirus 2 [4], 15 µM. For the same compound, the EC50 with Human alphaherpesvirus 3 [10] was 22 µM. Besides, in data set [1], the CC50 is over 100 µM. Further, the MCC in [2] is over 50 µM.
For `C[C@H](NP(=O)(OCCOCn1cnc2c(=O)[nH]c(N)nc21)Oc1cccc2ccccc12)C(=O)OCc1ccccc1` (some centres not stated), the EC50 in the data set with Human alphaherpesvirus 3 [5] came to 3.3 µM; with Human alphaherpesvirus 3 [6] it was 7.2 µM; with Human alphaherpesvirus 1 [12], 11 µM; in the data set on Human alphaherpesvirus 2 [3], 9.8 µM; in the data set on Human alphaherpesvirus 2 [4], 14.5 µM; in the data set on Human alphaherpesvirus 3 [10], 6.9 µM. Moreover, the CC50 in [1] turned out to be 20 µM. Also, the MCC in [2] is over 50 µM.

Usually CC50 stands for the concentration that lowers cell viability or growth by half. In general, EC50 refers to the concentration giving half of the maximal effect.
